A short description of this series: Toxicity liver stage against HepG2, at 10uM. The format is cell-based. The arrangement: test concentration 10 uM, cell line HepG2-A16-CD81EGFP. The note with it: human, HepG2-A16-CD81EGFP cells; read-out: INHIBITION
The essentials: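 Uninfected HepG2-A16-CD81EGFP cells, 3 × 10^3 per well, 1536-well, plated on prespotted compound at 10 μM final, parasite-free screening media added to match infected plates; puromycin 10 μM positive, DMSO 0.5% negative; run in parallel with 48 h PbLuc assay at 37 °C, 5% CO2; viability by CellTiter-Glo luminescence, normalized to controls.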
As to `CSc1ccccc1NC(=O)C1CN(C(=O)c2ccc3c(c2)OCO3)C1`, the cytotoxicity at 10 µM is -12.3%. On to `Cc1nc(CN2CCC23CCN(C(=O)c2ccncc2)CC3)cs1`, for which the cytotoxicity at 10 µM worked out at 0.933%.

For the compound `O=C([C@H]1CCS(=O)(=O)[C@@H]2CN(Cc3ccc(F)cc3)C[C@H]12)N1CCCC1`, the cytotoxicity at 10 µM worked out at 2.96%. With `Cc1oc(-c2nc(C#N)c(N(C)C)o2)cc1S(=O)(=O)N1CCCCCC1`, the cytotoxicity at 10 µM was -13.9%. In the case of `CC(C)NC(=O)Cn1cc(-c2ccccc2)ncc1=O` it was -9.87%; in that of `COc1cccc(NC(=O)NCc2cnn(C)c2)c1`, -1.59%; in that of `Cc1cc(C(=O)NCc2c(C)nn(C)c2C)nc(N2CCOCC2)n1`, 0.0436%. The value for `CCn1nc(C)c(CN2CCC(c3ccn[nH]3)C2)c1C` (configuration not stated) was -0.125%; that for `Cc1c(CN2CCCC2c2cncc(CN3CCCC3)n2)cnn1C` (configuration not stated) was -1.15%.

As for `Cn1ccnc1C(O)c1ccccc1N1CCN(CC2CCCC2)CC1` (configuration not stated), the cytotoxicity at 10 µM was found to be 0.135%. Turning to `NC(=O)C1(c2cnccn2)CCCN1C(=O)Cc1ccsc1` (configuration not stated), the cytotoxicity at 10 µM came to 1.54%.

Turning to `O=C(C1CCOC1)N1Cc2ccccc2OC2(CCOCC2)C1` (configuration not stated), the cytotoxicity at 10 µM worked out at 1.32%. The value for `C=Cn1ncc(CN2C[C@@H]3C[C@@H](O)CN3C[C@H]2Cc2ccccc2)c1C` was 4.08%; that for `Cc1cc(-c2ccccc2C(=O)O)nc(C2CCCN(C(C)C)C2)n1` (configuration not stated) was -4.47%. Consider `CC(O)c1cn(Cc2cccc(C(F)(F)F)c2)nn1` (configuration not stated), for which the cytotoxicity at 10 µM was found to be 14.1%.

Take `CN(CC1CCOC1)c1ncc(Br)cn1` (configuration not stated): the cytotoxicity at 10 µM stood at 4.23%. Regarding `CC(c1cccnc1)N(C)S(C)(=O)=O` (configuration not stated), the cytotoxicity at 10 µM is -5.21%. Take `CCn1cnnc1CCNC(=O)c1ccc(F)c(Br)c1`: the cytotoxicity at 10 µM came to 5.36%. In the case of `COc1ccccc1C(=O)NCc1n[nH]c(C)n1` it was -0.519%; in that of `NC(=O)CC1CCN(S(=O)(=O)N2CCCC2c2ccco2)CC1` (configuration not stated), 3.82%.

For the compound `CCc1oc(C(=O)N[C@@H]2c3ccccc3C[C@@H]2O)cc1C`, the cytotoxicity at 10 µM came out at 0.243%. On to `NC(=O)CN(CC(=O)NCCc1c(F)cccc1F)C1CCCC1`, for which the cytotoxicity at 10 µM is -8.02%. Turning to `Cc1cccc(NCCOc2cccc(C#N)c2)c1C(N)=O`, the cytotoxicity at 10 µM was -3.59%. `CC(C)n1nc2c(cc1=O)CN(CCOc1ccccc1C#N)CC2`: the cytotoxicity at 10 µM was 13.7%. Consider `CC(=O)N(c1ccc(C)cc1)c1nc(CN2CCCC(C)C2)cs1` (configuration not stated), for which the cytotoxicity at 10 µM is -6.71%. Regarding `COCCNc1ccc(CNC(=O)C2COc3ccccc32)cc1` (configuration not stated), the cytotoxicity at 10 µM is -13.9%.

`Cc1nccn1CCCNc1nccnc1C#N`: the cytotoxicity at 10 µM was -7.21%. Take `CCOCCC(=O)Nc1ccnn1-c1ccc(Cl)cc1`: the cytotoxicity at 10 µM was -12.6%. `Cc1ccc(C(=O)NS(=O)(=O)Cc2ccon2)c(C)c1`: the cytotoxicity at 10 µM is -3.16%. In the case of `CC(=O)c1ccc(-n2c(C)cn(CCC(=O)NC(N)=O)c2=O)cc1` it was 14.3%. Turning to `Cc1cc(C(C)(O)CNC(=O)c2ccc(Br)o2)c(C)o1` (configuration not stated), the cytotoxicity at 10 µM was -0.159%. Turning to `Cc1nncn1CCNC(=O)C(C)(C)c1cccc(F)c1`, the cytotoxicity at 10 µM was found to be 5.73%.

As for `O=C(NCCO)Nc1cccc(Cl)c1SC(F)F`, the cytotoxicity at 10 µM was 5.98%. On to `CN(C)c1nccc(NCc2cc(-c3ccco3)n[nH]2)n1`, for which the cytotoxicity at 10 µM was 2.27%. With `CC(C)C[C@@H](C(N)=O)n1cc(-c2cncnc2)nn1`, the cytotoxicity at 10 µM came to 3.28%. For the compound `CSCC(=O)N(C)Cc1cnn(-c2ccc(F)cc2)c1`, the cytotoxicity at 10 µM is -13.4%.

On to `O=C(NCCCOc1cccnc1)c1cn(Cc2ccccc2F)nn1`, for which the cytotoxicity at 10 µM came out at 1.03%. `CCCN1CCC(Cc2noc(-c3ncccc3C)n2)CC1`: the cytotoxicity at 10 µM was determined as 0.0119%. For `CCC(C(=O)N1CCN(S(=O)(=O)N2CCCC2)CC1)n1cccn1` (configuration not stated), the cytotoxicity at 10 µM was -8.56%. Take `Cc1cccc(CN2C[C@@H](CN3CCCN(C)CC3)C[C@H](CO)C2)n1`: the cytotoxicity at 10 µM amounted to 2.04%. As to `Cc1nn(C(C)C)c(C)c1CN1CCC(c2cc(C(C)C)n[nH]2)CC1`, the cytotoxicity at 10 µM came to 1.34%.

With `Cc1nc2ccccn2c1CN1C[C@@H](CN2CCOCC2)[C@@H](CO)C1`, the cytotoxicity at 10 µM turned out to be 1.73%. As for `CCc1ocnc1C(=O)N1CCOC(CCCC(C)C)C1` (configuration not stated), the cytotoxicity at 10 µM was 4.29%. With `CC(NC(=O)CCCc1ccc(Cl)cc1)c1n[nH]c(=O)[nH]1` (configuration not stated), the cytotoxicity at 10 µM worked out at 3.26%.

`Cc1cc(=O)c2ccccc2n1CC1CCNC1` (configuration not stated): the cytotoxicity at 10 µM was 5.98%. The value for `COc1ccccc1OCCCN1CCNC1=O` was 1.5%. For `O=C(c1ccnc(N2CCOC(C(F)(F)F)C2)c1)N1CCOCC1` (configuration not stated), the cytotoxicity at 10 µM was found to be 2.52%.

Take `Cc1ccccc1C(C(=O)N(C)Cc1cnn(C)c1)N(C)C` (configuration not stated): the cytotoxicity at 10 µM was -0.837%. In the case of `O=C(Cn1ccc2ccccc21)NCc1cc(N2CCOCC2)ncn1` it was 4.44%; in that of `O=C(NCc1ccc2c(c1)CCCO2)c1cn2c(n1)CNCC2`, -15.7%; in that of `COc1ccnc(CN2CC(=O)N(c3ccc(C)cc3)CC2C)c1OC` (configuration not stated), -10.8%. In the case of `CC(C)C1CN(S(=O)(=O)N(C)C)CCCN1Cc1ccc(F)cc1` (configuration not stated) it was 5.17%; in that of `Cc1cccnc1[C@H](C)Nc1nc(-c2cccnc2)nc2c1CNC2`, -8.52%; in that of `O=C(c1cnnn1-c1ccccc1)N1CCCC(c2ccn[nH]2)C1` (configuration not stated), -2.75%. For the compound `CN(Cc1ccc2nsnc2c1)CC1(O)CNCCOC1` (configuration not stated), the cytotoxicity at 10 µM was -5.03%. For the compound `CCN(Cc1ccc(C)o1)C(=O)C(C)n1ccnc1C(C)C` (configuration not stated), the cytotoxicity at 10 µM turned out to be 7.66%. For `CN(C)C(=O)c1nc(CN2C(=O)OC[C@@H]2c2ccccc2)no1`, the cytotoxicity at 10 µM is -1.95%. The value for `CN(C(=O)Cc1ccn(C)c1)C1CCCN(C2Cc3ccccc3C2)C1` (configuration not stated) was 4.77%. As to `CC(C)(C)c1nc(CN2CCC3(CCCO3)CCC2=O)no1` (configuration not stated), the cytotoxicity at 10 µM was -4.57%.

Consider `CC(Cn1ccnc1)NCc1n[nH]c2c1CCC2` (configuration not stated), for which the cytotoxicity at 10 µM amounted to 6.07%. As for `CCS(=O)(=O)c1ncc(CN2CCCC2)n1CCc1ccccc1`, the cytotoxicity at 10 µM worked out at 5.35%. In the case of `O=C(O)C1c2nc[nH]c2CCN1Cc1ccccc1-c1ccccc1` (configuration not stated), the cytotoxicity at 10 µM was -10.5%.

As for `Cc1cc(C(=O)N2C[C@H](c3ccccc3)[C@@H](N)C2)c2ccc(F)cc2n1`, the cytotoxicity at 10 µM was 3.96%. Consider `COc1ccc([C@@H]2CN(C(=O)CCCc3cn[nH]c3)C[C@H]2N(C)C)cc1`, for which the cytotoxicity at 10 µM was -2.31%. Take `CCS(=O)(=O)N1CCCC(c2nccn2Cc2cccnc2)C1` (configuration not stated): the cytotoxicity at 10 µM was -2.78%. Regarding `CCN1CCC(CC(=O)NCCc2nc(C)c(Cl)s2)CC1`, the cytotoxicity at 10 µM is -7.43%. Turning to `CC(C)[C@H]1CN(c2ccnc(N)n2)C[C@@H]1NC(=O)C1(C#N)CCOCC1`, the cytotoxicity at 10 µM was -2.8%. As for `Cc1cnn(C2(C(=O)O)CCN(c3ccncc3F)CC2)c1`, the cytotoxicity at 10 µM is -1.94%. With `CCC[C@H]1CN(CCS(C)(=O)=O)C[C@@H]1NC(=O)c1cc[nH]n1`, the cytotoxicity at 10 µM worked out at 2.75%. `COc1ccccc1OC1CCN(C(=O)c2cnc(C)s2)CC1`: the cytotoxicity at 10 µM is -19.2%. For `CC(C)(C)c1ccc(C(=O)C2CCCN(C(=O)CNS(C)(=O)=O)C2)cc1` (configuration not stated), the cytotoxicity at 10 µM turned out to be 4.1%. For the compound `O=C(CN1CCOc2ccccc2C1)NCc1cc2n(n1)CCCNC2`, the cytotoxicity at 10 µM was determined as 8.1%.

In the case of `CCCn1ncc(CN(Cc2ccsc2)Cc2ccco2)c1C`, the cytotoxicity at 10 µM was 9.27%. Consider `CC(COc1ccccc1)NCc1cn2ccccc2n1` (configuration not stated), for which the cytotoxicity at 10 µM stood at 16.6%. For the compound `Cc1ccccc1SC1CCN(C(=O)C2CNC(=O)N2)CC1` (configuration not stated), the cytotoxicity at 10 µM is -2.22%. As for `CC(C)C1CN(c2ncccn2)CCC(=O)N1Cc1ccc(F)cc1` (configuration not stated), the cytotoxicity at 10 µM came out at 1.76%. As for `Cn1cc(CNc2ncnc3c2CCN(Cc2ccsc2)CC3)cn1`, the cytotoxicity at 10 µM came out at 15.5%. With `CSCCC(NC(=O)c1nc(SC)ncc1Cl)C(=O)O` (configuration not stated), the cytotoxicity at 10 µM was -8.77%. For `Cc1ncsc1C(=O)NCc1ccnc(N2CCN(C)CC2)c1`, the cytotoxicity at 10 µM was -6.92%. Take `CC(Cn1ccnc1)NC(=O)N1CCN(Cc2ccncc2)CC1` (configuration not stated): the cytotoxicity at 10 µM was -4.1%. For the compound `COc1ccc(CC(=O)N2CCCC(c3nncn3C)C2)cc1` (configuration not stated), the cytotoxicity at 10 µM was -7.47%. `O=C(c1ccccc1OCC1CC1)N1CCCC1Cn1cccn1` (configuration not stated): the cytotoxicity at 10 µM is -6.77%.

For the compound `CCN1CCOC(CNCc2ccccc2OCC(=O)N(C)C)C1` (configuration not stated), the cytotoxicity at 10 µM was -15.4%. For the compound `CN1CCOC(CNCc2cccc(OCc3ccccn3)c2)C1` (configuration not stated), the cytotoxicity at 10 µM is -16.5%. Take `O=C(NCCN1CCCCCC1=O)c1n[nH]c(=O)c2ccccc12`: the cytotoxicity at 10 µM was -4.38%. For `O=C1OCCN1CCc1nc(-c2cc3c4c(c2)CC(=O)N4CCC3)cs1`, the cytotoxicity at 10 µM is -7.1%.

As to `CN(Cc1nnc2n1CCC2)C(=O)Cc1ccc2c(c1)OCCO2`, the cytotoxicity at 10 µM is -7.86%. Turning to `CC(CNCc1ccc(Br)cc1)Oc1ccccn1` (configuration not stated), the cytotoxicity at 10 µM is 5.36%. Take `Cc1ccc(C2(CN3CCN(Cc4cnc(C)n4C)CC3)CC2)cc1`: the cytotoxicity at 10 µM was -3.99%. In the case of `O=S1(=O)NC[C@H]2CCN(Cc3ccccc3)CC[C@H]21`, the cytotoxicity at 10 µM was -10.5%. For `CC(=O)N1C[C@H]2CCCC(N3CCN(c4ncccn4)CC3)[C@H]2C1` (some centres not stated), the cytotoxicity at 10 µM was 9.46%. `CN(C)CCOCC1CN(CC2CCOCC2)Cc2nnn(C)c21` (configuration not stated): the cytotoxicity at 10 µM was found to be 3.01%. The value for `O=C(N1CCCO1)[C@@]12CCO[C@@H]1CCN(C1CCCCC1)C2` was -5.23%; that for `N#Cc1ccccc1C(=O)N1C[C@@H]2CC[C@H]1CN(c1ncccn1)C2` was 2.43%; that for `CCOC(=O)N1C[C@@H]2CC[C@H]1CN(Cc1ccccc1)C2` was 2.7%. Regarding `CS(=O)(=O)N1C[C@H]2CC[C@@H](C1)N(C(=O)CCn1cnc3ccccc31)C2`, the cytotoxicity at 10 µM is 4.11%. Consider `CC(C)=CCN1C(=O)[C@@H]2CC[C@H]1CN(c1ncccc1F)C2`, for which the cytotoxicity at 10 µM stood at 9.72%.

These data come from ChEMBL document CHEMBL4513216, “Probing the Open Global Health Chemical Diversity Library for Multistage-Active Starting Points for Next-Generation Antimalarials” (ACS Infect Dis, 2020).
